# According to PubChem BioAssay AID588621 (Sanford-Burnham Center for Chemical Genomics, 2011):
# The campaign covered roughly 360,000 compounds. About 890 (0.25%) were called active.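 The calls were made as follows: active = inhibition at 20 µM, scaled per plate between control wells, above about 37% (limit read from the data); inactive = the rest.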 The full list was thinned out, with actives kept by preference.
# Target: Tyrosine-protein phosphatase non-receptor type 5 (Homo sapiens) (UniProt P54829)
# Sequence (P54829 whole entry, looked up): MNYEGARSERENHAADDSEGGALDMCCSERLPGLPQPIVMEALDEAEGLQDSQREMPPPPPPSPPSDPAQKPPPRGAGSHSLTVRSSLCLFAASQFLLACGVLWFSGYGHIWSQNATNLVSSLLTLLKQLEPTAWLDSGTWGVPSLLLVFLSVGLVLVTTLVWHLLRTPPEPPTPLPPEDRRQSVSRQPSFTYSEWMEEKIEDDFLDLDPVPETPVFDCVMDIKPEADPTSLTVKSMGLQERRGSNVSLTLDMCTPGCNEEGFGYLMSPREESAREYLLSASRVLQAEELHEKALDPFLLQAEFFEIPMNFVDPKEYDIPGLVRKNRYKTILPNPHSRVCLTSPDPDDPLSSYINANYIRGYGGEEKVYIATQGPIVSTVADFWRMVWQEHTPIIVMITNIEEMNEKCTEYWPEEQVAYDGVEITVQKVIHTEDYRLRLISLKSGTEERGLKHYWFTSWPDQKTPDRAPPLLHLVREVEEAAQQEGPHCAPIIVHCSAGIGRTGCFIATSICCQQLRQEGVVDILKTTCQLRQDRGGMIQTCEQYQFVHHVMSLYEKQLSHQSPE
# Experiment: STEP phosphatase inhibitors, primary screen, biochemical, fluorescence intensity, uHTS (AID 588621);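 also: 0% = DMSO with enzyme and substrate and 100% = substrate only without enzyme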
# Conditions: recombinant STEP, OMFP fluorogenic substrate, at 20 µM, stronger effect = higher value
# Outline: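 System: STEP (striatal-enriched tyrosine phosphatase) enzyme, cell-free; medium: Bis-Tris pH 6.0 buffer with DTT, detergent; dosing: 20 µM, 1% DMSO; times: reaction 20 min, ambient temperature; detection: fluorescence, 480/540 nm; read-out basis: normalized % inhibition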
row,Compound,inhibition
1,Cc1c(NC(=O)C(=O)N/N=C/c2cccs2)c(=O)n(-c2ccccc2)n1C,3.9% (inactive)
2,COc1ccc2oc(=N)c(C(=O)Nc3ccc(Br)cc3)cc2c1,-1.8% (inactive)
3,CCc1nc2c(OCCC3CCCCC3)cccn2c1N(C)C(=O)c1ccco1,4.5% (inactive)
4,C/C(=N\Nc1ccccc1)c1cccs1,-1.1% (inactive)
5,CCc1c(Nc2ccccc2Cl)nc(N)[nH]c1=O,-2.5% (inactive)
6,O=C(CSC(=S)N1CCCCC1)c1c(F)cccc1F,87.8% (active)
7,Cc1ccn2c(-c3csc(Nc4ccc(C(=O)O)cc4)n3)c(C)nc2c1,41.9% (active)
8,COc1ccc(/C=N/Nc2ccccc2C(=O)O)cc1,42.5% (active)
9,COCCCNC(=O)[C@H]1N2C(=O)c3ccccc3C2SC1(C)C (stereo not given in full),0.9% (inactive)
10,COC(=O)Cn1cnc2scc(-c3ccc(C)c(C)c3)c2c1=O,1.3% (inactive)
11,CCCCSCCCNC(=O)C1CCC(CNS(=O)(=O)c2ccc(NC(C)=O)cc2)CC1 (stereo not given),1% (inactive)
12,COc1ccc(CN2CCCC(CNC(=O)c3ccc(F)cc3)C2)cc1OC (stereo not given),0.7% (inactive)
13,CC1C(=O)NC(=O)C1c1ccccc1 (stereo not given),-2% (inactive)
14,Cc1csc2nc(COC(=O)c3cccc(N(C)C)c3)cc(=O)n12,-2.7% (inactive)
15,O=C(NCc1ccc(F)cc1)c1cc(C2CCCCN2C(=O)c2ccccn2)on1 (stereo not given),-0.8% (inactive)
16,CCCCN(C)Cc1c(C)[nH]c2ccc(Cl)cc2c1=O,-4.1% (inactive)
17,O=C(CCSCCc1ccccn1)Nc1nccs1,-2.2% (inactive)
18,COc1ccc(C2=NOC(Cn3nc(C(=O)NCc4ccc5c(c4)OCO5)cc3-c3ccccc3)C2)cc1 (stereo not given),0.9% (inactive)
19,Cc1ccc(-n2c(N)c(C(=O)N3CCOCC3)sc2=S)c(C)c1,5.2% (inactive)
20,Cc1ccc(SCC2=NNC(=O)C2)cc1,0.5% (inactive)

row,Compound,inhibition
1,Cc1nnsc1C(=O)NCc1c(F)cccc1Cl,-0.5% (inactive)
2,Cc1c(CCC(=O)O)c(=O)oc2c(C)c(OCc3ccccc3Cl)ccc12,98.9% (active)
3,CCCC(=O)N1CCC1(C)C(=O)NCc1ccc(C(C)C)cc1 (stereo not given),1.5% (inactive)
4,CCOc1ccc(C(CC(=O)O)n2cnnn2)cc1OC (stereo not given),-2.9% (inactive)
5,Cc1ccc(CNC(=O)CSc2nnc3c(n2)[nH]c2ccc(F)cc23)cc1,96.1% (active)
6,COc1ccc(-c2c(-c3cc(OC)cc(OC)c3)n(C)c3ccc(-c4ccn[nH]4)cc23)cc1,-1.9% (inactive)
7,Cn1ncc(Br)c1C(=O)NC1CCCC1,-1.6% (inactive)
8,O=S(=O)(c1ccc(-c2ccno2)s1)N1CCCCC1,-0.2% (inactive)
9,O=C(N/N=C/c1cccc(Br)c1)c1ccc(N2CCCC2=O)cc1,94.9% (active)
10,COc1ccc2[nH]c3nc(SCC(=O)NC4CC4)nnc3c2c1,-4.6% (inactive)
11,O=C(N/N=C/c1coc2ccccc2c1=O)c1cc2ccccc2o1,43.4% (active)
12,CCc1nc2oc3ccccc3c(=O)c2c(=O)n1Cc1ccc(OC)cc1,0.4% (inactive)
13,O=C1OCCC1=COCCCCOC=C1CCOC1=O,0.1% (inactive)
14,O=C(O)c1ccc(NS(=O)(=O)c2cccc3nsnc23)cc1,1.7% (inactive)
15,CC(C)C1CC2=C(C(=O)OC(C)(C)O2)C(c2ccc(F)cc2)O1 (stereo not given),0% (inactive)
16,CCOC(=O)c1c(-n2cnnn2)sc(C)c1C,0.1% (inactive)
17,COc1ccc(-c2cc(C(F)(F)F)nc(S(C)(=O)=O)n2)cc1OC,0.2% (inactive)
18,Cc1cc(C(=O)N2CCN(c3ccccn3)CC2)c(C)o1,39.4% (active)
19,COc1cccc(COC(=O)C2CCN(S(=O)(=O)c3cccs3)CC2)c1OC,1.4% (inactive)
20,O=C1c2ccccc2C(=O)N1CCC(O)C[N+](=O)[O-] (stereo not given),3.3% (inactive)

row,Compound,inhibition
1,C=CC1=C(C(=O)O)N2C(=O)[C@@H](NC(=O)/C(=N/OCC(=O)O)c3csc(N)n3)[C@H]2SC1,97.4% (active)
2,Cc1ccc2nc(-c3ccc(NC(=O)c4cccnc4)cc3)oc2c1,0.4% (inactive)
3,O=C(c1c(F)cccc1Cl)N1CCN(c2ccccn2)CC1,-1.8% (inactive)
4,COc1ccc2c(c1)CCc1c(C(=O)N3CCc4ccccc4C3)noc1-2,-1% (inactive)
5,CCOc1ccc(NC(=O)c2ccc(NC(=O)CN3C(=O)C(=O)N(CC(C)C)C3=O)cc2)cc1,-3.1% (inactive)
6,Cc1ccc(-n2c(C)nnc2SCC(=O)NC2CC2)cc1,0.1% (inactive)
7,O=C(/C=C/Nc1ccc(S(=O)(=O)Nc2cnc3ccccc3n2)cc1)c1cccnc1,5.4% (inactive)
8,O=S1(=O)CSCS(=O)(=O)C1,2.4% (inactive)
9,Cc1ccc(C(=O)NCC(=O)OCc2nnc(-c3ccccc3)o2)cc1,-0.5% (inactive)
10,C=CCO/N=C(\C)c1c(O)c(C)c(-c2ccccc2)n(-c2ccccc2)c1=O,6.7% (inactive)
11,CCC1(C)N(O)C(C)(C)C(c2ccc(OC)cc2)=[N+]1[O-] (stereo not given),-1.7% (inactive)
12,CCN1CCc2nc(NC(=O)c3cc(F)c(F)cc3Cl)sc2C1,-1.5% (inactive)
13,C[C@H](CO)N1C[C@H](C)[C@H](CN(C)C(=O)c2ccncc2)OCc2ccccc2-c2c(n(C)c3ccccc23)C1=O,1.4% (inactive)
14,COc1ccc(NC(=O)c2ccco2)cc1NC(=O)c1ccc(C#N)cc1F,-1.6% (inactive)
15,CCN(C(=O)COc1ccc(C(=O)c2ccccc2)cc1)c1ccccc1,-1.7% (inactive)
16,COc1cc(/C=N/NC(=O)c2cccnc2)ccc1OC(=O)c1cccc(Br)c1,1.7% (inactive)
17,CSc1nnc(C2CCCN(CC(=O)Nc3ccccc3N3CCOCC3)C2)n1C(C)C (stereo not given),7.7% (inactive)
18,CCn1c(/C=N/NC(=O)c2ccc(OC)cc2)nc2ccccc21,2.2% (inactive)
19,O=C(COC(=O)Cc1ccc(Br)cc1)Nc1c(F)c(F)c(F)c(F)c1F,-0.2% (inactive)
20,CC(C)NS(=O)(=O)c1ccc(OCC(=O)NC2CCCCCC2)cc1,-0.6% (inactive)
